Experimental data published in the array DNA melting data of Ke et al. (doi:10.1101/2024.01.08.574731).

How the values were obtained:
[1] = melting temperature; fluorescence melt of hairpins on a sequencing array, two-state fit, raised by 9.35 °C to match UV melts; details: sodium 0.088 M
Procedure, shortened: (§1)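 With Cy3 and quencher oligos annealed, library hairpins on a sequenced MiSeq flow cell were imaged for Cy3 fluorescence in 50 mM Na-HEPES pH 8.0, 25 mM NaCl, in 2.5 °C steps up to 60 °C. Melting temperature and folding enthalpy were derived from bootstrapped two-state fits of signals normalised to pre-quench Cy3 and to control constructs. Four replicates were combined by inverse variance, with fitted temperatures raised by 9.35 °C to match UV melts.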

[2] = folding enthalpy; higher = less favourable; fluorescence melt of hairpins on a sequencing array, two-state fit; details: sodium 0.088 M
Procedure, shortened: as §1

Sequence | Tm [1] [°C] | folding enthalpy [2] [kcal/mol]
GCGTGCCGACGC ((((....)))) | 60.1 | -19.3
CGGCCCGGAAACGGCCCG (((.(((....))).))) | 51.8 | -17.9
ACGAAGAAATTCGT (((((....))))) | 38 | -18.1
GCTGAGTCGAAAGACAGC (((..(((....)))))) | 44.5 | -20.8
GCAAAGCGAAAGCCTTGC ((((.((....)).)))) | 53 | -22.1
GATCAGTCATCTGATC ((((((....)))))) | 51.1 | -35.4
GTATCGGGAAACCAATAC ((((.((....)).)))) | 30.3 | -24.6
GCTATCGAAAGATTTAGC ((((((....)))..))) | 32.7 | -19.9
GAGGGCGAAAGCCGTCTC ((((((....)))..))) | 59 | -20.4
GCAAAATCGAAAGATTGC (((..(((....)))))) | 38.5 | -20.6
GATCCCGAAAGGGTCATC ((((((....)))..))) | 42.8 | -12.1
GCGTTCATACGC ((((....)))) | 54.7 | -21.7
GGGTAGGGAAACCCACCC ((((.((....)).)))) | 48.3 | -29.2
GCCGACCCGAAAGGGGGC (((..(((....)))))) | 55.7 | -18.4
GAACCGGGAAACCAGTTC ((((.((....)).)))) | 36.5 | -26.2
GTCTTGAAAAAGAC (((((....))))) | 44.1 | -21.7
GATCTTGGTCAAGATC ((((((....)))))) | 48.9 | -36.8
GATCCATGTTTGGATC ((((((....)))))) | 53.8 | -42.8
GGCGTTGCGAAAGCAGCC (((..(((....)))))) | 63.1 | -32.3
GTCTTCGGAAACAAAGAC (((((.(....).))))) | 32.3 | -29.7
GAGGCAGGAAACTGTCTC (((.(((....))).))) | 50.2 | -34.1
GGGACCGGAAACGGTCTC (.(((((....))))).) | 59.2 | -13.2
GATCTCTAACGAGATC ((((((....)))))) | 49.4 | -33.4
GTAGTCGAAAGACAATAC ((((((....)))..))) | 28.3 | -15.2
GACCTGCCGAAAGGCGTC (((..(((....)))))) | 29.3 | -9.15
GTTAACGGAAACGTTGAC ((.((((....)))).)) | 46.3 | -26.9
GGCTGAGCGAAAGCTGCC (((..(((....)))))) | 51.6 | -20

Sequence | Tm [1] [°C] | folding enthalpy [2] [kcal/mol]
GATCGTGAATACGATC ((((((....)))))) | 61.7 | -35
GAAGACGAAAGTCATTC ((((((....))).))) | 31.4 | -14.1
GGCAACGAAAGTTGGCC ((((((....))).))) | 64 | -18.7
GGGCGCGAAAGCGAACCC ((((((....)))..))) | 59.3 | -14
GATCCCGCCGGGGATC ((((((....)))))) | 63.1 | -37.7
GCTCGAGGAAACTCGAAC (.(((((....))))).) | 40.9 | -18.1
CGTGTGAAAACACG (((((....))))) | 58.6 | -29.3
GCAGGACCGAAAGGTTGC (((..(((....)))))) | 44.8 | -20.7
GGGAAACGAAAGTTACCC (((.(((....))).))) | 50.7 | -29.5
GCAGGCTCGAAAGAGTGC (((..(((....)))))) | 36.6 | -19.8
GGTAAGGGAAACTTTACC (((((.(....).))))) | 36.4 | -21.3
GTGAAGCCGAAAGGCCAC (((..(((....)))))) | 47.8 | -15.6
GATCAATGCCTTGATC ((((((....)))))) | 45.3 | -26.2
GCGTACACGAAAGTGCGC (((..(((....)))))) | 52.8 | -26.4
GCGTCGGGAAACCGACAC (.(((((....))))).) | 48.1 | -11.2
GATCTCGAGAGAGATC ((((((....)))))) | 63.7 | -32.6
GGTGCAGGAAACTGTGCC ((..(((....)))..)) | 48.5 | -26.1
GGTGCCGAAAGGCGCACC ((((((....)))..))) | 53.2 | -11
GATCTTAGATAAGATC ((((((....)))))) | 41.8 | -42.7
GCATTGGAAACAATGC ((((((....)))))) | 57.7 | -39.4
GCCTTGCGAAAGCACTGC ((..(((....)))..)) | 40.3 | -8.58
GGCACCGAAAGGTTGCC ((((((....))).))) | 63 | -30.9
GTCATGAAAATGAC (((((....))))) | 50.1 | -27.1
GCATAGCGAAAGCTTTGC (((.(((....))).))) | 53.4 | -41.9
GCTGACGGAAACGTTAGC (((.(((....))).))) | 53.6 | -43
GATGTCCGAAAGGAGATC (((.(((....))).))) | 50.3 | -28.9
GTCAAGCGAAAGCTGGAC (((.(((....))).))) | 62.4 | -29.4
